The source made the active and inactive calls. The rule behind the calls is not given here.
Columns and labels:
[1] = target: T1, Tyrosine-protein phosphatase non-receptor type 1 (Homo sapiens) (UniProt P18031); experiment: (§1) Inhibition of PTP1B (1 to 298 residues) (unknown origin) using DifMUP as substrate preincubated for 30 mins followed by substrate addition and measured after 30 mins by fluorescence assay
T1 sequence (whole entry): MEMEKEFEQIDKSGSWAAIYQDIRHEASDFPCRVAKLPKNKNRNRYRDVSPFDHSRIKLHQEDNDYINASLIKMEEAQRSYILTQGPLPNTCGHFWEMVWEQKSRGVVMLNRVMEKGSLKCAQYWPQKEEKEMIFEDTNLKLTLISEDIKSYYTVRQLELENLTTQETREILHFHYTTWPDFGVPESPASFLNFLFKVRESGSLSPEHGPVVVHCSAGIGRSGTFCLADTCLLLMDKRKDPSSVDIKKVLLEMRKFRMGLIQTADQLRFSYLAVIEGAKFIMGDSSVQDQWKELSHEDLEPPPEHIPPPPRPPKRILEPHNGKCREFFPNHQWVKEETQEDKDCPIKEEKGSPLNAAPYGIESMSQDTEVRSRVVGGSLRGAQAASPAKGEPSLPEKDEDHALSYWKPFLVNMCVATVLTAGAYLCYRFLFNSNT
How it was run: (§2)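 PTP1B catalytic domain (aa 1–298, 5 nM final) preincubated with compound (diluted in DMSO) 30 min at RT in the dark. DifMUP (30 μM final) added, 30 min at RT. Stopped with H2O2 (0.5% final), 30 min RT. Fluorescence read at Ex 360/Em 450 nm. Buffer: 50 mM citrate pH 6.0, 100 mM NaCl, 1 mM EDTA, 0.1 mM DTT, 0.01% Brij35.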

[2] = Effect on fluorescence read out during PTP1B enzymatic reaction compound treated post enzyme-substrate reaction and susequent H2O2-mediated enzyme deactivation
How it was run: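 Read-out counter assay. PTP1B (aa 1–298) turned over DifMUP first, then the enzyme was deactivated with H2O2 and compound added. A drop in fluorescence (Ex 360/Em 450 nm) marks interference with the read-out. Concentration–response format.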

[3] = target: T2, Tyrosine-protein phosphatase non-receptor type 1 (Homo sapiens, UniProt P18031); experiment: as §1; how it was run: as §2
T2 sequence (P18031 whole entry): T1 sequence (whole entry)

[4] = Intrinsic redox activity of compound after 60 mins in presence of resazurin/DTT
[5] = target: T2, Tyrosine-protein phosphatase non-receptor type 1; experiment: Competitive inhibition of PTP1B (1 to 298 residues) (unknown origin) using 15 uM DifMUP as substrate preincubated for 30 mins followed by substrate addition and measured after 30 mins by fluorescence assay
How it was run: (§3)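 PTP1B aa 1–298 (5 nM final) preincubated with compound 30 min at RT in the dark, then DifMUP added, 30 min at RT. Stopped with 0.5% final H2O2, 30 min. Fluorescence read at Ex 360/Em 450 nm. Buffer: citrate pH 6.0, NaCl, EDTA, DTT, Brij35.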

[6] = target: T2, Tyrosine-protein phosphatase non-receptor type 1; experiment: Competitive inhibition of PTP1B (1 to 298 residues) (unknown origin) using 30 uM DifMUP as substrate preincubated for 30 mins followed by substrate addition and measured after 30 mins by fluorescence assay; how it was run: as §2
[7] = target: T2, Tyrosine-protein phosphatase non-receptor type 1; experiment: Competitive inhibition of PTP1B (1 to 298 residues) (unknown origin) using 60 uM DifMUP as substrate preincubated for 30 mins followed by substrate addition and measured after 30 mins by fluorescence assay; how it was run: as §3
[8] = target: T1, Tyrosine-protein phosphatase non-receptor type 1 (Homo sapiens); experiment: Reversible inhibition of PTP1B (1 to 298 residues) (unknown origin) using 10 fold excess DifMUP as substrate preincubated for 30 mins followed by substrate addition and measured after 30 mins by fluorescence assay
[9] = Self-aggregating behavior of compound at 32 to 500 uM by 1D-1H NMR method; format: physicochemical
How it was run: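 Self-association check by 1D 1H NMR. Dilution series from 500 to 32 μM compound in 5 mM TRIS pH 7.4, 50 mM NaCl, 5% DMSO-d6. Concentration-dependent shifts of aromatic resonances were monitored.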

Row | SMILES | inhibition [1] | Activity [2] | IC50 [3] | further results
1 | CC(=O)Oc1c(C)c(C)c2c(c1C)CC[C@@](C)(CCC[C@H](C)CCC[C@H](C)CCCC(C)C)O2 | inactive | – | – | –
2 | CN(C)c1ccc2nc3ccc(=[N+](C)C)cc-3sc2c1 | Active | – | – | –
3 | Cc1c(C)c2c(c(C)c1O)CC[C@@](C)(CCC[C@H](C)CCC[C@H](C)CCCC(C)C)O2 | inactive | – | – | –
4 | Cc1c(C)c2c(c(C)c1OC(=O)CCC(=O)O)CCC(C)(C)O2 | inactive | – | – | –
5 | O=C(O)C(=O)Nc1sc2c(c1C(=O)O)CCNC2 | – | inactive | – | –
6 | Cc1c(C)c2c(c(C)c1OC(=O)CCC(=O)O)CC[C@@](C)(CCC[C@H](C)CCC[C@H](C)CCCC(C)C)O2 [(+)-ALPHA-TOCOPHERYL SUCCINATE] | – | inactive | 20 µM | Activity [4]: inactive; IC50 [5]: 25.1 µM; IC50 [6]: 39 µM; IC50 [7]: 45.6 µM; inhibition [8]: Active
7 | COc1ccc2cc3[n+](cc2c1OC)CCc1cc2c(cc1-3)OCO2 [BERBERINE] | – | Active | 67 µM | Activity [9]: Active
8 | COc1cc2c(cc1OC)-c1cc3ccc(OC)c(OC)c3c[n+]1CC2 [PALMITINE] | – | Active | 234 µM | –

Source: ChEMBL document CHEMBL4261523, “PAIN-less identification and evaluation of small molecule inhibitors against protein tyrosine phosphatase 1B” (Medchemcomm, 2017)
